Data set [1] can be described thus: Metabolic stability in mouse plasma assessed as compound remaining at 1:1 1 x pH7.4 PBS measured at 3 hrs by LC-MS/MS analysis. The data set is classed as ADME, cell-free. As to conditions: pH 7.4, read-out: Stability. In short, it runs like this:
(§1)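 Stability of each analogue was reported as % of compound remaining. For liver microsomes this was after 1 hr, with runs with and without NADPH. For plasma this was after 3 hrs in plasma mixed 1:1 with 1× PBS, pH 7.4. Both human and mouse matrices were used.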

A short description of data set [2]: Plasma protein binding in human at 10 uM by LC-MS analysis. It is filed as ADME, cell-free. Conditions: read-out: PPB (converted). The essentials:
(§2)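 Read-out was % of compound bound in human or mouse plasma, each tested at 1 µM and 10 µM.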

Data set [3] in a line: Permeability of the compound at donor pH 7.4 and acceptor pH 7.4 by PAMPA. The data set is classed as ADME. In short, it runs like this: (§3)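 PAMPA with the acceptor compartment at pH 7.4 and the donor at pH 5.0, 6.2 or 7.4. Permeability reported as ×10^-6 cm/s. Part of an in vitro ADME panel.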
Data set [4] is described as follows: Metabolic stability in human plasma assessed as compound remaining at 1 x pH7.4 PBS measured at 3 hrs by LC-MS/MS analysis. The data set is classed as ADME, cell-free. Conditions: pH 7.4, read-out: Stability. The essentials: as §1
Data set [5] has as its target T1, Alkaline phosphatase, tissue-nonspecific isozyme (Homo sapiens, UniProt P05186).
T1 sequence (P05186 whole entry): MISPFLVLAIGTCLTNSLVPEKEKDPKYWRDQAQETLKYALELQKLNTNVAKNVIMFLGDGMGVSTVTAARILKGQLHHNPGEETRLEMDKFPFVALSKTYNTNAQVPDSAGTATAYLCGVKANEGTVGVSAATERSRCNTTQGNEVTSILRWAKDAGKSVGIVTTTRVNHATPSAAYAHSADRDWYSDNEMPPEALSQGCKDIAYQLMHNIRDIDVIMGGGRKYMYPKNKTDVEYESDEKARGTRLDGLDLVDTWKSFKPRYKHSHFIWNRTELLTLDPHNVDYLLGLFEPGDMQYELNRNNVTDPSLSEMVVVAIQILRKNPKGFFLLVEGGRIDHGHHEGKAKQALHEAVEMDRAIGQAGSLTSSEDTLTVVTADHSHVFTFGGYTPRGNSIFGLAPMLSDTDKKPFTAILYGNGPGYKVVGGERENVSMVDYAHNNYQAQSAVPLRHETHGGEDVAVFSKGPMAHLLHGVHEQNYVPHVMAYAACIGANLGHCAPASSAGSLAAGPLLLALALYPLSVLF

Data set [6] can be described thus: Plasma protein binding in mouse at 10 uM by LC-MS analysis. The data set is classed as ADME, cell-free. Conditions: read-out: PPB (converted). In short, it runs like this: as §2
Data set [7] in a line: Plasma protein binding in mouse at 1 uM by LC-MS analysis. The data set is classed as ADME, cell-free. Conditions: read-out: PPB (converted). In short, it runs like this: as §2
The nature of data set [8]: Cytotoxicity against human Fa2N-4 cells after 24 hrs by ATP-lite 1-step assay. It is filed as cell-based. As to conditions: fa2n-4, 24 h, read-out: LC50 (the source's name).
A short description of data set [9]: Plasma protein binding in human at 1 uM by LC-MS analysis. It is filed as ADME, cell-free. Conditions: read-out: PPB (converted). In short, it runs like this:
as §2

The nature of data set [10]: Permeability of the compound at donor pH 6.2 and acceptor pH 7.4 by PAMPA. It is filed as ADME. In short, it runs like this: as §3
The nature of data set [11]: Metabolic stability in human plasma assessed as compound remaining at 1:1 1 x pH7.4 PBS measured at 3 hrs by LC-MS/MS analysis. The data set is classed as ADME, cell-free. As to conditions: pH 7.4, read-out: Stability. In short, it runs like this: as §1
The nature of data set [12]: Metabolic stability in mouse liver microsomes measured at 1 uM after 1 hr at pH 7.4 by LC-MS/MS analysis. The data set is classed as ADME. As to conditions: read-out: Stability. In short, it runs like this: as §1
The target in data set [13] is T2, Ectonucleotide pyrophosphatase/phosphodiesterase family member 1 (Homo sapiens, UniProt P22413).
T2 sequence (P22413 whole entry): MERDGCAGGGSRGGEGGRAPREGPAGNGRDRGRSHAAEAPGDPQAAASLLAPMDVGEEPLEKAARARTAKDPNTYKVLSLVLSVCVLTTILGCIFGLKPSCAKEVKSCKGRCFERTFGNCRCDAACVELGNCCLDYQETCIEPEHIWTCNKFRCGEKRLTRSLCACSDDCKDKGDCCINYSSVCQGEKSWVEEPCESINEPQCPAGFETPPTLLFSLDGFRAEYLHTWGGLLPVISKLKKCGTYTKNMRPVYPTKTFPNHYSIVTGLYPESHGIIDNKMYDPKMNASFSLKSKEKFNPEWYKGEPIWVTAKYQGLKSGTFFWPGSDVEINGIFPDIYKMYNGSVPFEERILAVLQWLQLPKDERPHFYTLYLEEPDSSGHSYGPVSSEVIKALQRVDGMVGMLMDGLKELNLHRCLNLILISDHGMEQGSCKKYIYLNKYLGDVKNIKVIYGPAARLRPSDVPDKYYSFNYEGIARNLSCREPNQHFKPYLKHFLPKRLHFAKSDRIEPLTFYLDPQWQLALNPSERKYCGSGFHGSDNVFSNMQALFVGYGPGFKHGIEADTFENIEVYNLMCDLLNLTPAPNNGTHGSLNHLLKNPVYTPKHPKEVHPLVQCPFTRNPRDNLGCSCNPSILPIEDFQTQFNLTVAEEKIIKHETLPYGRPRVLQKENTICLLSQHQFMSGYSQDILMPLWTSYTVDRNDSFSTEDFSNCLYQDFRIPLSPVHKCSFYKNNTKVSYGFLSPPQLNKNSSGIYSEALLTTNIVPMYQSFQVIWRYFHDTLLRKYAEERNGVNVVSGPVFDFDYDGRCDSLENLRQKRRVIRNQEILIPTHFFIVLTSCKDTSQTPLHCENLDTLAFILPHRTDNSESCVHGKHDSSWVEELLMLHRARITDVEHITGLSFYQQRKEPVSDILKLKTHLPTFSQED
The experiment in a line: Inhibition of NPP1 (unknown origin).

Data set [14] can be described thus: Aqueous solubility of the compound in pH 7.4 pION buffer by UV kinetic solubility method. The data set is classed as physicochemical. The essentials: (§4)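 Kinetic solubility in pION's buffer at pH 5.0, 6.2 or 7.4, reported in µg/ml. Part of an in vitro ADME panel.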
The nature of data set [15]: Permeability of the compound at donor pH 5.0 and acceptor pH 7.4 by PAMPA. It is filed as ADME. The essentials: as §3
On the technique in general: The PAMPA barrier holds no transporters, so it reflects passive diffusion.

Data set [16] in a line: Metabolic stability in mouse plasma assessed as compound remaining at 1 x pH7.4 PBS measured at 3 hrs by LC-MS/MS analysis. The data set is classed as ADME, cell-free. Conditions: pH 7.4, read-out: Stability. The essentials: as §1
Data set [17] is described as follows: Aqueous solubility of the compound in pH 5 pION buffer by UV kinetic solubility method. The data set is classed as physicochemical. The essentials: as §4
Data set [18] is described as follows: Inhibition of Streptococcus pneumoniae diphosphomevalonate decarboxylase assessed as conversion of (R)-5-diphosphomevalonate to ADP by fluorometry.
Data set [19] can be described thus: Metabolic stability in human liver microsomes measured at 1 uM after 1 hr at pH 7.4 by LC-MS/MS analysis. It is filed as ADME. As to conditions: read-out: Stability. The essentials: as §1
A short description of data set [20]: Aqueous solubility of the compound in pH 6.2 pION buffer by UV kinetic solubility method. It is filed as physicochemical. The essentials: as §4

Some results are limits rather than exact numbers.

What is called IC50 is the concentration needed to halve the response being measured. By kinetic solubility is commonly meant the concentration staying in solution when a stock, usually in DMSO, is diluted into the medium.

Consider `CN(C)C(=O)c1cccc(-n2sc3ccccc3c2=O)c1`, for which the remaining at 3 h in data set [1] worked out at 56.9%; in [4], 18.9%; in [11] it was 60%; in data set [16], 76.2%. The fraction unbound at 10 µM was 0.558 in data set [2] and 0.533 in data set [6]. Further, the results for the permeability in data set [3], in data set [10] and in data set [15] were 97 ×10⁻⁶ cm/s, 92 ×10⁻⁶ cm/s and 94 ×10⁻⁶ cm/s, respectively. Further, the 50% inhibitory concentration (IC50) is greater than 100 µM in data set [5], greater than 30 µM in data set [13] and 24 µM in [18]. Also, the fraction unbound at 1 µM in data set [7] was 0.52; in data set [9] it was 0.587. For the same molecule, the CC50 in [8] was greater than 50 µM. For the same molecule, the values for the remaining at 1 h, 1 µM in data set [12] and in data set [19] were 56.6% and 45.7%, respectively. In addition, the solubility (kinetic) in data set [14], in data set [17] and in data set [20] was greater than 30 µg/mL throughout.

The values above are taken from ChEMBL document CHEMBL3351720, “Design, synthesis and evaluation of benzoisothiazolones as selective inhibitors of PHOSPHO1” (Bioorg Med Chem Lett, 2014).
